Converted amounts (≈) assume the structure as drawn.
How the values were obtained:
Candida albicans [1] = assay: Antifungal activity against clinical isolates of Candida albicans 2779 at 2 times MIC after 48 hrs by disc diffusion assay; type: functional
In short: (§1)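 Cells (10^3 cells ml−1) grown in YPD were mixed into molten agar (~40 °C) and poured into 100-mm plates. Filter discs (4 mm) were spotted with 10 µl of compound at 1/2 × MIC, MIC or 2 × MIC. Fluconazole and 1% DMSO were the controls. Plates were incubated at 37 °C for 48 h and inhibition zone diameters recorded in mm.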

Candida tropicalis [2] = assay: Antifungal activity against clinical isolates of Candida tropicalis 2029 at MIC after 48 hrs by disc diffusion assay; type: functional; in short: as §1
Candida albicans [3] = assay: Antifungal activity against clinical isolates of Candida albicans 2779 at MIC after 48 hrs by disc diffusion assay; type: functional; in short: as §1
Candida tropicalis [4] = assay: Antifungal activity against Candida tropicalis ATCC 750 by broth microdilution assay; type: functional
In short: (§2)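 CLSI M27-A3 broth microdilution. Compounds diluted to 1 mg/ml in 1% DMSO. Fluconazole (1 mg/ml) served as positive control, 1% DMSO as vehicle control, with media and culture controls. Triplicate at each concentration, repeated thrice. Inocula came from YPDA stocks subcultured in broth for 48 h at 37 °C.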

Candida tropicalis [5] = assay: Antifungal activity against clinical isolates of Candida tropicalis 2029 by broth microdilution assay; type: functional; in short: as §2
Candida albicans [6] = assay: Antifungal activity against Candida albicans ATCC 10261 at 2 times MIC after 48 hrs by disc diffusion assay; type: functional; in short: as §1
Candida tropicalis [7] = assay: Antifungal activity against clinical isolates of Candida tropicalis 2356 by broth microdilution assay; type: functional; in short: as §2
Candida albicans [8] = assay: Antifungal activity against clinical isolates of Candida albicans 2367 at half MIC after 48 hrs by disc diffusion assay; type: functional; in short: as §1
Candida tropicalis [9] = assay: Antifungal activity against Candida tropicalis ATCC 750 at 2 times MIC after 48 hrs by disc diffusion assay; type: functional; in short: as §1
Candida albicans [10] = assay: Antifungal activity against clinical isolates of Candida albicans 2779 at half MIC after 48 hrs by disc diffusion assay; type: functional; in short: as §1
Candida tropicalis [11] = assay: Inhibition of ergosterol biosynthesis in Candida tropicalis 2029 assessed as ergosterol content at MIC after 16 hrs by spectrophotometer analysis; type: functional; design: scale not given: the % may be the effect or the level left
In short: (§3)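 Cells were pelleted and washed, and wet weight taken. Pellets were saponified in 25% alcoholic KOH at 85 °C for 1 h. Sterols were extracted into n-heptane/water. Ergosterol content is expressed relative to untreated control cells.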

Candida tropicalis [12] = assay: Antifungal activity against clinical isolates of Candida tropicalis 2356 at half MIC after 48 hrs by disc diffusion assay; type: functional; in short: as §1
Candida albicans [13] = assay: Inhibition of ergosterol biosynthesis in Candida albicans ATCC 10261 assessed as ergosterol content at 1/2 MIC after 16 hrs by spectrophotometer analysis; type: functional; design: scale not given: the % may be the effect or the level left; in short: as §3
Candida albicans [14] = assay: Antifungal activity against clinical isolates of Candida albicans 2367 by broth microdilution assay; type: functional; in short: as §2
Candida albicans [15] = assay: Inhibition of ergosterol biosynthesis in Candida albicans 2367 assessed as ergosterol content at MIC after 16 hrs by spectrophotometer analysis; type: functional; design: scale not given: the % may be the effect or the level left; in short: as §3
Candida albicans [16] = assay: Inhibition of ergosterol biosynthesis in Candida albicans 2323 assessed as ergosterol content at 1/2 MIC after 16 hrs by spectrophotometer analysis; type: functional; design: scale not given: the % may be the effect or the level left; in short: as §3
Candida tropicalis [17] = assay: Inhibition of ergosterol biosynthesis in Candida tropicalis 2356 assessed as ergosterol content at MIC after 16 hrs by spectrophotometer analysis; type: functional; design: scale not given: the % may be the effect or the level left; in short: as §3
Candida albicans [18] = assay: Inhibition of ergosterol biosynthesis in Candida albicans 2779 assessed as ergosterol content at MIC after 16 hrs by spectrophotometer analysis; type: functional; design: scale not given: the % may be the effect or the level left; in short: as §3
Candida albicans [19] = assay: Antifungal activity against clinical isolates of Candida albicans 2323 at half MIC after 48 hrs by disc diffusion assay; type: functional; in short: as §1
Candida albicans [20] = assay: Antifungal activity against clinical isolates of Candida albicans 2323 by broth microdilution assay; type: functional; in short: as §2
Candida tropicalis [21] = assay: Inhibition of ergosterol biosynthesis in Candida tropicalis 2356 assessed as ergosterol content at 1/2 MIC after 16 hrs by spectrophotometer analysis; type: functional; design: scale not given: the % may be the effect or the level left; in short: as §3
Candida albicans [22] = assay: Antifungal activity against clinical isolates of Candida albicans 2779 by broth microdilution assay; type: functional; in short: as §2
Candida tropicalis [23] = assay: Antifungal activity against clinical isolates of Candida tropicalis 2356 at MIC after 48 hrs by disc diffusion assay; type: functional; in short: as §1
Candida tropicalis [24] = assay: Antifungal activity against clinical isolates of Candida tropicalis 2356 at 2 times MIC after 48 hrs by disc diffusion assay; type: functional; in short: as §1
Candida tropicalis [25] = assay: Cytotoxicity against Candida tropicalis ATCC 750 at MIC after 24 hrs by WST1 assay
Candida albicans [26] = assay: Inhibition of ergosterol biosynthesis in Candida albicans 2367 assessed as ergosterol content at 1/2 MIC after 16 hrs by spectrophotometer analysis; type: functional; design: scale not given: the % may be the effect or the level left; in short: as §3
Candida albicans [27] = assay: Antifungal activity against clinical isolates of Candida albicans 2367 at 2 times MIC after 48 hrs by disc diffusion assay; type: functional; in short: as §1
Candida albicans [28] = assay: Inhibition of ergosterol biosynthesis in Candida albicans 2323 assessed as ergosterol content at MIC after 16 hrs by spectrophotometer analysis; type: functional; design: scale not given: the % may be the effect or the level left; in short: as §3
Candida albicans [29] = assay: Antifungal activity against Candida albicans ATCC 10261 at half MIC after 48 hrs by disc diffusion assay; type: functional; in short: as §1
Candida tropicalis [30] = assay: Antifungal activity against Candida tropicalis ATCC 750 at half MIC after 48 hrs by disc diffusion assay; type: functional; in short: as §1
Candida albicans [31] = assay: Antifungal activity against clinical isolates of Candida albicans 2323 at MIC after 48 hrs by disc diffusion assay; type: functional; in short: as §1
Candida albicans [32] = assay: Inhibition of ergosterol biosynthesis in Candida albicans ATCC 10261 assessed as ergosterol content at MIC after 16 hrs by spectrophotometer analysis; type: functional; design: scale not given: the % may be the effect or the level left; in short: as §3
Candida albicans [33] = assay: Cytotoxicity against Candida albicans ATCC 10261 at MIC after 24 hrs by WST1 assay; type: functional
In short: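 Candida cells were exposed to MIC and sub-MIC levels for 24 h in microplates, then to WST-1/CEC dye for 30 min at 37 °C. Plates were shaken 1 min and the reaction stopped with 1% SDS. Formazan was read at 450 nm. % cytotoxicity = 100 × (cell control − experimental)/cell control. Triplicates, mean ± SD.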

Candida albicans [34] = assay: Antifungal activity against clinical isolates of Candida albicans 2367 at MIC after 48 hrs by disc diffusion assay; type: functional; in short: as §1
Candida tropicalis [35] = assay: Inhibition of ergosterol biosynthesis in Candida tropicalis ATCC 750 assessed as ergosterol content at MIC after 16 hrs by spectrophotometer analysis; type: functional; design: scale not given: the % may be the effect or the level left
In short: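 Cells were harvested, washed, and wet pellet weight recorded. Pellets were saponified in 3 mL 25% alcoholic KOH at 85 °C for 1 h, then sterols extracted into n-heptane. Ergosterol is expressed relative to untreated control cells.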

Candida albicans [36] = assay: Antifungal activity against Candida albicans ATCC 10261 by broth microdilution assay; type: functional; in short: as §2
Candida albicans [37] = assay: Antifungal activity against Candida albicans ATCC 10261 at MIC after 48 hrs by disc diffusion assay; type: functional; in short: as §1
Candida tropicalis [38] = assay: Antifungal activity against Candida tropicalis ATCC 750 at MIC after 48 hrs by disc diffusion assay; type: functional; in short: as §1
Candida albicans [39] = assay: Antifungal activity against clinical isolates of Candida albicans 2323 at 2 times MIC after 48 hrs by disc diffusion assay; type: functional; in short: as §1
Candida albicans [40] = assay: Inhibition of ergosterol biosynthesis in Candida albicans 2779 assessed as ergosterol content at 1/2 MIC after 16 hrs by spectrophotometer analysis; type: functional; design: scale not given: the % may be the effect or the level left; in short: as §3
Candida tropicalis [41] = assay: Antifungal activity against clinical isolates of Candida tropicalis 2029 at half MIC after 48 hrs by disc diffusion assay; type: functional; in short: as §1
Candida tropicalis [42] = assay: Inhibition of ergosterol biosynthesis in Candida tropicalis ATCC 750 assessed as ergosterol content at 1/2 MIC after 16 hrs by spectrophotometer analysis; type: functional; design: scale not given: the % may be the effect or the level left; in short: as §3
Candida tropicalis [43] = assay: Antifungal activity against clinical isolates of Candida tropicalis 2029 at 2 times MIC after 48 hrs by disc diffusion assay; type: functional; in short: as §1
Candida tropicalis [44] = assay: Inhibition of ergosterol biosynthesis in Candida tropicalis 2029 assessed as ergosterol content at 1/2 MIC after 16 hrs by spectrophotometer analysis; type: functional; design: scale not given: the % may be the effect or the level left; in short: as §3

With `CCc1ccnc(-c2nccn2Cc2nnc(-c3ccc(N)cc3)o2)c1` the “inhibition zone (IZ)” value (Candida albicans [1]) was 11 mm, the “inhibition zone (IZ)” value (Candida tropicalis [2]) was 5 mm and the “inhibition zone (IZ)” value (Candida albicans [3]) was 8 mm. The MIC (Candida tropicalis [4]) was 16 µg/mL (≈ 46.2 µM), the MIC (Candida tropicalis [5]) was 32 µg/mL (≈ 92.4 µM) and the “inhibition zone (IZ)” value (Candida albicans [6]) was 13 mm. For the same compound, the MIC (Candida tropicalis [7]) was 125 µg/mL (≈ 361 µM), the “inhibition zone (IZ)” value (Candida albicans [8]) was 2 mm and the “inhibition zone (IZ)” value (Candida tropicalis [9]) was 13 mm. For the same compound, the “inhibition zone (IZ)” value (Candida albicans [10]) was 1 mm, the Activity (Candida tropicalis [11]) was 84% and the “inhibition zone (IZ)” value (Candida tropicalis [12]) was 0 mm. The Activity (Candida albicans [13]) was 57%, the MIC (Candida albicans [14]) was 32 µg/mL (≈ 92.4 µM) and the Activity (Candida albicans [15]) was 81%. The Activity (Candida albicans [16]) was 43%, the Activity (Candida tropicalis [17]) was 86% and the Activity (Candida albicans [18]) was 81%. For the same compound, the “inhibition zone (IZ)” value (Candida albicans [19]) was 0 mm, the MIC (Candida albicans [20]) was 32 µg/mL (≈ 92.4 µM) and the Activity (Candida tropicalis [21]) was 52%. For the same compound, the MIC (Candida albicans [22]) was 64 µg/mL (≈ 185 µM), the “inhibition zone (IZ)” value (Candida tropicalis [23]) was 4 mm and the “inhibition zone (IZ)” value (Candida tropicalis [24]) was 7 mm. For the same compound, the Activity (Candida tropicalis [25]) was 80.81%, the Activity (Candida albicans [26]) was 45% and the “inhibition zone (IZ)” value (Candida albicans [27]) was 7 mm. The Activity (Candida albicans [28]) was 89%, the “inhibition zone (IZ)” value (Candida albicans [29]) was 7 mm and the “inhibition zone (IZ)” value (Candida tropicalis [30]) was 5 mm. The “inhibition zone (IZ)” value (Candida albicans [31]) was 4 mm, the Activity (Candida albicans [32]) was 98% and the Activity (Candida albicans [33]) was 87.27%. The “inhibition zone (IZ)” value (Candida albicans [34]) was 5 mm, the Activity (Candida tropicalis [35]) was 98% and the MIC (Candida albicans [36]) was 16 µg/mL (≈ 46.2 µM). The “inhibition zone (IZ)” value (Candida albicans [37]) was 10 mm, the “inhibition zone (IZ)” value (Candida tropicalis [38]) was 9 mm and the “inhibition zone (IZ)” value (Candida albicans [39]) was 7 mm. For the same compound, the Activity (Candida albicans [40]) was 42%, the “inhibition zone (IZ)” value (Candida tropicalis [41]) was 2 mm and the Activity (Candida tropicalis [42]) was 41%. The “inhibition zone (IZ)” value (Candida tropicalis [43]) was 8 mm and the Activity (Candida tropicalis [44]) was 44%.
